In ChEMBL document CHEMBL1125002, “Antiarthritic and suppressor cell inducing activity of azaspiranes: structure-function relationships of a novel class of immunomodulatory agents” (J Med Chem, 1990):
Activity calls are given as the source filed them. No cut-off for these calls is given here.

Columns and labels:
Rattus norvegicus [1] = assay: Total starting number of animals upon administration at a dose of 30 mg/kg; 8/8; type: functional
Rattus norvegicus [2] = assay: Adjuvant arthritic rat activity with respect to spirogermanium at a dose of 30 mg/kg; type: functional
Summary of the method: (§1)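 Lewis rats given adjuvant on day 0. Drug homogenized in aqueous 0.5% gum tragacanth, given orally at 10 mL/kg daily on days 0–10. Volume of the noninjected (secondary) hind paw measured on day 16 by mercury displacement. Activity is relative to non-drug controls and scaled to spirogermanium at 30 mg/kg, which is set at 1.00. Significance by Student's t test.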

Rattus norvegicus [3] = assay: Adjuvant arthritic rat activity determined with respect to spirogermanium at a dose of 30 mg/kg; type: functional; summary of the method: as §1
Rattus norvegicus [4] = assay: (§2) Adjuvant arthritic rat activity with respect to spirogermanium at a dose of 60 mg/kg; type: functional; summary of the method: as §1
Rattus norvegicus [5] = assay: Total starting number of animals upon administration at a dose of 60 mg/kg; 5/8; type: functional
Rattus norvegicus [6] = assay: Total starting number of animals upon administration at a dose of 30 mg/kg; 0/8; type: functional
Rattus norvegicus [7] = assay: Adjuvant arthritic rat activity with respect to spirogermanium at a dose of 7.5 mg/kg; type: functional; summary of the method: as §1
Rattus norvegicus [8] = assay: Total starting number of animals upon administration at a dose of 15 mg/kg; 2/8; type: functional
Rattus norvegicus [9] = assay: Total starting number of animals upon administration at a dose of 7.5 mg/kg; 8/8; type: functional
Rattus norvegicus [10] = assay: Total starting number of animals upon administration at a dose of 30 mg/kg; 6/6; type: functional
Rattus norvegicus [11] = assay: Total starting number of animals upon administration at a dose of 30 mg/kg; 7/8; type: functional
Rattus norvegicus [12] = assay: Total starting number of animals upon administration at a dose of 10 mg/kg; 7/7; type: functional
Rattus norvegicus [13] = assay: Adjuvant arthritic rat activity with respect to spirogermanium at a dose of 10 mg/kg; type: functional
Rattus norvegicus [14] = assay: Total starting number of animals upon administration at a dose of 30 mg/kg; 7/7; type: functional
Rattus norvegicus [15] = assay: Total starting number of animals upon administration at a dose of 90 mg/kg; 0/7; type: functional
Rattus norvegicus [16] = assay: Total starting number of animals upon administration at a dose of 60 mg/kg; 8/8; type: functional
Rattus norvegicus [17] = assay: Total starting number of animals upon administration at a dose of 30 mg/kg; 3/8; type: functional
Rattus norvegicus [18] = assay: Total starting number of animals upon administration at a dose of 15 mg/kg; 8/8; type: functional
Rattus norvegicus [19] = assay: Adjuvant arthritic rat activity with respect to spirogermanium at a dose of 15 mg/kg; type: functional; summary of the method: as §1
Rattus norvegicus [20] = assay: Adjuvant arthritic rat activity with respect to spirogermanium at a dose of 25 mg/kg; type: functional
Rattus norvegicus [21] = assay: Total starting number of animals upon administration at a dose of 25 mg/kg; 7/7; type: functional
Rattus norvegicus [22] = assay: Total starting number of animals upon administration at a dose of 30 mg/kg; 0/7; type: functional
Rattus norvegicus [23] = assay: Total starting number of animals upon administration at a dose of 15 mg/kg; 1/8; type: functional
Rattus norvegicus [24] = assay: Total starting number of animals upon administration at a dose of 60 mg/kg; 0/6; type: functional
Rattus norvegicus [25] = assay: Total starting number of animals upon administration at a dose of 15 mg/kg; 0/7; type: functional, organism-based; design: dose 15 mg/kg
Rattus norvegicus [26] = assay: Total starting number of animals upon administration at a dose of 60 mg/kg; 0/7; type: functional, organism-based; design: dose 60 mg/kg
Rattus norvegicus [27] = assay: Adjuvant arthritic rat activity with respect to spirogermanium at a dose of 30 mg/kg, active; type: functional, organism-based; design: dose 30 mg/kg
Rattus norvegicus [28] = assay: Adjuvant arthritic rat activity with respect to spirogermanium at a dose of 15 mg/kg, inactive; type: functional, organism-based; design: dose 15 mg/kg
Rattus norvegicus [29] = assay: as §2; type: functional; remark: listed apart in the source
Rattus norvegicus [30] = assay: Total starting number of animals upon administration at a dose of 30 mg/kg; 5/6; type: functional

| Compound | Survival (Rattus norvegicus [1]) | Activity (Rattus norvegicus [3]) | also measured |
| --- | --- | --- | --- |
| CCCC1(CCC)CCC2(CCN(CCCCCCCN(C)C)C2)CC1 | 8 | – | Activity (Rattus norvegicus [2]): 1.57 |
| CCCC1(CCC)CCC2(CCN(CCCCCCN(C)C)C2)CC1 | 8 | 1.2 | – |
| CN(C)CCCN1CCC2(CCC3(CCCCCC3)CC2)C1 | 8 | 0.22 | Activity (Rattus norvegicus [4]): 1.7; Survival (Rattus norvegicus [5]): 5 |
| CCCCC1(CCCC)CCC2(CCN(CCCN(C)C)C2)CC1 | – | – | Survival (Rattus norvegicus [6]): 0; Activity (Rattus norvegicus [7]): 0.41; Survival (Rattus norvegicus [8]): 2; Survival (Rattus norvegicus [9]): 8 |
| CCCC1(CCC)CCC2(CCN(CCCN3CCCCC3)C2)CC1 | 8 | 1.7 | – |
| CN(C)CCCN1CCC2(CCCCC2)CC1 | 8 | 0.2 | – |
| CN(C)CCCN1CCC2(CCC(c3ccccc3)CC2)C1 (stereo not given) | 8 | 0.25 | – |
| CCCC1(CCC)CCC2(CCN(CCCNC(C)=O)C2)CC1 | – | 0.24 | Survival (Rattus norvegicus [10]): 6 |
| CCCC1(CCC)CCC2(CCN(CCCNC)C2)CC1 | – | 1.55 | Survival (Rattus norvegicus [10]): 6 |
| CC(C)CC1(CC(C)C)CCC2(CCN(CCCN(C)C)C2)CC1 | – | 0.97 | Survival (Rattus norvegicus [11]): 7 |
| CN(C)CCCN1CCC2(CCC(C)(C)CC2)C1 | 8 | 0.12 | – |
| CCCC1(CCC)CCC2(CCN(CCN(C)C)C2)CC1 | 8 | 0 | – |
| CN(C)CCCN1CCC2(CCCCC2)C1 | 8 | 0.27 | – |
| CCC1(CC)CCC2(CCN(CCCN(C)C)CC2)CC1 | – | 0.3 | Survival (Rattus norvegicus [12]): 7; Activity (Rattus norvegicus [13]): 0.03; Survival (Rattus norvegicus [14]): 7; Survival (Rattus norvegicus [15]): 0 |
| CC1CCC2(CC1)CCN(CCCN(C)C)CC2 | 8 | 0.25 | – |
| CCC1(CC)CCC2(CCN(CCCN(C)C)C2)CC1 | – | 0.57 | Survival (Rattus norvegicus [12]): 7; Activity (Rattus norvegicus [13]): 0.1; Survival (Rattus norvegicus [14]): 7; Survival (Rattus norvegicus [15]): 0 |
| CN(C)CCCN1CCC2(CCCCCC2)C1.Cl | 8 | 0.2 | – |
| CN(C)CCCN1CCC2(CCC(C(C)(C)C)CC2)C1 (stereo not given) | 8 | 0.31 | – |
| CN(C)CCCN1CCC2(CC3CCC2C3)C1.Cl (stereo not given) | 8 | 0 | Activity (Rattus norvegicus [4]): 0.1; Survival (Rattus norvegicus [16]): 8 |
| CCCCCC1(CCCCC)CCN(CCCN(C)C)C1.Cl | 8 | 0.19 | – |
| CCCCCCCCCCC1CCC2(CC1)CCN(CCCN(C)C)C2 (stereo not given) | 8 | – | Activity (Rattus norvegicus [2]): 0.78 |

| Compound | Survival (Rattus norvegicus [1]) | Activity (Rattus norvegicus [3]) | also measured |
| --- | --- | --- | --- |
| CCCC1(CCC)CCC2(CCN(CCCCCN(C)C)C2)CC1 | 8 | 0.82 | – |
| CCCC1(CCC)CCC2(CCN(CCCO)C2)CC1.Cl | – | – | Activity (Rattus norvegicus [4]): 0.31; Survival (Rattus norvegicus [16]): 8 |
| CN(C)CCCN1CCC2(CCC(C(C)(C)C)CC2)CC1 | – | 0.33 | Survival (Rattus norvegicus [12]): 7; Activity (Rattus norvegicus [13]): 0.04; Survival (Rattus norvegicus [14]): 7; Survival (Rattus norvegicus [15]): 0 |
| CCCC1(CCC)CCC2(CCN(CCCN(C)C)CC2)CC1 | – | 1.02 | Survival (Rattus norvegicus [17]): 3 |
| CCCCCC1(CCCCC)CCC2(CCN(CCCN(C)C)CC2)CC1 | – | – | Survival (Rattus norvegicus [18]): 8; Survival (Rattus norvegicus [6]): 0; Activity (Rattus norvegicus [7]): 0.18; Survival (Rattus norvegicus [9]): 8; Activity (Rattus norvegicus [19]): 0.18 |
| CN(C)CCCN1CCC2(CCSCC2)C1 | – | – | Activity (Rattus norvegicus [20]): 0; Survival (Rattus norvegicus [21]): 7 |
| CCCC1(CCC)CCC2(CCN(CCCN3CCOCC3)C2)CC1.Cl | – | 0 | Survival (Rattus norvegicus [22]): 0; Survival (Rattus norvegicus [23]): 1; Activity (Rattus norvegicus [19]): 0 |
| CCCC1(CCC)CCC2(CCN(CCCN(CC)CC)C2)CC1 [ATIPRIMOD] | 8 | 1.42 | – |
| CCCC1(CCC)CCC2(CCN(CCCCN(C)C)C2)CC1 | 8 | 0.46 | – |
| CCCCN(CCCC)CCCN1CCC2(CCC(CCC)(CCC)CC2)C1 | 8 | 0.07 | – |
| CCCC1(CCC)CCC2(CCN(CCCN(C)C)C2)CC1 | 8 | 1.35 | Survival (Rattus norvegicus [18]): 8; Survival (Rattus norvegicus [24]): 0; Activity (Rattus norvegicus [19]): 0.18 |
| [3-(8,8-Diethyl-2-aza-8-germa-spiro[4.5]dec-2-yl)-propyl]-dimethyl-amine | – | – | Survival (Rattus norvegicus [25]): 0; Survival (Rattus norvegicus [26]): 0; Activity (Rattus norvegicus [27]): Active; Survival (Rattus norvegicus [22]): 0; Activity (Rattus norvegicus [28]): inactive |
| CCCC1(CCC)CCC2(CCN(CCCN3CCCC3)C2)CC1 | 8 | 1.03 | – |
| CC1CCCC2(CCN(CCCN(C)C)C2)C1.Cl (stereo not given) | 8 | 0 | – |
| CN(C)CCCN1CC2C3CCC(CC3)C2C1.Cl (stereo not given) | 8 | 0.35 | – |
| CCCN(CCC)CCCN1CCC2(CCC(CCC)(CCC)CC2)C1 | 8 | 0.43 | – |
| CN(C)CCCN1CCC2(CC[Si](C)(C)CC2)C1 | 0 | – | Activity (Rattus norvegicus [29]): 0 |
| CCCC1(CCC)CCC2(CC1)CC[N+](C)(CCC[N+](C)(C)C)C2 (stereo not given) | 8 | 0.05 | – |
| CCCC1(CCC)CCC2(CCN(CCCN)C2)CC1 | – | 0.91 | Survival (Rattus norvegicus [30]): 5 |
| CC[Si]1(CC)CCC2(CCN(CCCN(C)C)C2)CC1 | 8 | 0.92 | Survival (Rattus norvegicus [18]): 8; Activity (Rattus norvegicus [19]): 0.27 |
